Experimental data: ChEMBL document CHEMBL1268976, “Stereocontrolled facile synthesis and antimicrobial activity of oximes and oxime ethers of diversely substituted bispidines” (2010)
Values after ≈ are worked out from the molar mass of the structure shown.

Columns and labels:
Type in all cases: functional
Staphylococcus aureus = test: Antibacterial activity against Staphylococcus aureus by broth microdilution method
How it was run: (§1)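 In vitro broth microdilution following the NCCLS standard for bacteria (M7-A5). The test panel was Bacillus subtilis, Staphylococcus aureus, Klebsiella pneumoniae and Pseudomonas aeruginosa.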

Cryptococcus neoformans = test: Antimicrobial activity against Cryptococcus neoformans by broth microdilution method
How it was run: (§2)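 Fungal panel of Candida albicans, Candida parapsilosis, Aspergillus niger and Cryptococcus neoformans, tested in vitro by standard NCCLS broth microdilution. The yeast susceptibility reference cited is M27-A.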

Aspergillus niger = test: Antifungal activity against Aspergillus niger by broth microdilution method; how it was run: as §2
Bacillus subtilis = test: Antibacterial activity against Bacillus subtilis by broth microdilution method; how it was run: as §1
Candida parapsilosis = test: Antifungal activity against Candida parapsilosis by broth microdilution method; details: Lodderomyces parapsilosis; how it was run: as §2
Klebsiella pneumoniae = test: Antibacterial activity against Klebsiella pneumoniae by broth microdilution method; how it was run: as §1
Candida albicans = test: Antifungal activity against Candida albicans by broth microdilution method; how it was run: as §2
Pseudomonas aeruginosa = test: Antibacterial activity against Pseudomonas aeruginosa by broth microdilution method; how it was run: as §1

Row | Compound | MIC90 (Staphylococcus aureus) [µg/mL] | MIC90 (Cryptococcus neoformans) [µg/mL] | MIC90 (Aspergillus niger) [µg/mL] | MIC90 (Bacillus subtilis) [µg/mL] | MIC90 (Candida parapsilosis) [µg/mL] | MIC90 (Klebsiella pneumoniae) [µg/mL] | MIC90 (Candida albicans) [µg/mL] | MIC90 (Pseudomonas aeruginosa) [µg/mL]
1 | CON=C1C2C(c3ccc(Br)cc3)NC(c3ccc(Br)cc3)C1C(c1ccc(Br)cc1)NC2c1ccc(Br)cc1 (stereo not given) | > 128 | > 128 | > 128 | 64 (≈ 81.1 µM) | 16 (≈ 20.3 µM) | > 128 | > 128 | > 128
2 | ON=C1C2C(c3ccc(Cl)cc3)NC(c3ccc(Cl)cc3)C1C(c1ccc(Cl)cc1)NC2c1ccc(Cl)cc1 (stereo not given) | 64 (≈ 107 µM) | > 128 | 64 (≈ 107 µM) | > 128 | 128 (≈ 214 µM) | 16 (≈ 26.8 µM) | 8 (≈ 13.4 µM) | 32 (≈ 53.6 µM)
3 | ON=C1C2C(c3ccccc3)NC(c3ccccc3)C1C(c1ccccc1)NC2c1ccccc1 (stereo not given) | > 128 | > 128 | > 128 | > 128 | > 128 | > 128 | > 128 | > 128
4 | CCCCOc1ccc(C2NC(c3ccc(OCCCC)cc3)C3C(=NOC)C2C(c2ccc(OCCCC)cc2)NC3c2ccc(OCCCC)cc2)cc1 (stereo not given) | > 128 | 32 (≈ 42 µM) | 32 (≈ 42 µM) | > 128 | > 128 | 64 (≈ 84 µM) | > 128 | 64 (≈ 84 µM)
5 | ON=C1C2C(c3ccccc3F)NC(c3ccccc3F)C1C(c1ccccc1F)NC2c1ccccc1F (stereo not given) | > 128 | > 128 | 4 (≈ 7.53 µM) | 64 (≈ 120 µM) | 64 (≈ 120 µM) | 32 (≈ 60.2 µM) | 32 (≈ 60.2 µM) | 16 (≈ 30.1 µM)
6 | OC(Cn1cncn1)(Cn1cncn1)c1ccc(F)cc1F [FLUCONAZOLE] |  | 2 (≈ 6.53 µM) | 4 (≈ 13.1 µM) |  | 2 (≈ 6.53 µM) |  | 1 (≈ 3.27 µM) | 
7 | C=CCOc1ccc(C2NC(c3ccc(OCC=C)cc3)C3C(=NOC)C2C(c2ccc(OCC=C)cc2)NC3c2ccc(OCC=C)cc2)cc1 (stereo not given) | > 128 | > 128 | 64 (≈ 91.7 µM) | 64 (≈ 91.7 µM) | 32 (≈ 45.9 µM) | 16 (≈ 22.9 µM) | > 128 | 64 (≈ 91.7 µM)
8 | CON=C1C2C(c3cccc(Br)c3)NC(c3cccc(Br)c3)C1C(c1cccc(Br)c1)NC2c1cccc(Br)c1 (stereo not given) | > 128 | > 128 | > 128 | > 128 | > 128 | > 128 | > 128 | > 128
9 | ON=C1C2C(c3ccc(F)cc3)NC(c3ccc(F)cc3)C1C(c1ccc(F)cc1)NC2c1ccc(F)cc1 (stereo not given) | 16 (≈ 30.1 µM) | 128 (≈ 241 µM) | 4 (≈ 7.53 µM) | 64 (≈ 120 µM) | > 128 | 64 (≈ 120 µM) | 4 (≈ 7.53 µM) | 32 (≈ 60.2 µM)
10 | CCc1ccc(C2NC(c3ccc(CC)cc3)C3C(=NOC)C2C(c2ccc(CC)cc2)NC3c2ccc(CC)cc2)cc1 (stereo not given) | > 128 | > 128 | > 128 | > 128 | 32 (≈ 54.6 µM) | 64 (≈ 109 µM) | 128 (≈ 218 µM) | 32 (≈ 54.6 µM)
11 | COc1ccc(C2NC(c3ccc(OC)cc3)C3C(=NO)C2C(c2ccc(OC)cc2)NC3c2ccc(OC)cc2)cc1 (stereo not given) | 64 (≈ 110 µM) | 64 (≈ 110 µM) | 16 (≈ 27.6 µM) | > 128 | 64 (≈ 110 µM) | 64 (≈ 110 µM) | > 128 | 16 (≈ 27.6 µM)
12 | CON=C1C2C(c3cccc(OC)c3)NC(c3cccc(OC)c3)C1C(c1cccc(OC)c1)NC2c1cccc(OC)c1 (stereo not given) | 128 (≈ 216 µM) | 128 (≈ 216 µM) | 16 (≈ 26.9 µM) | > 128 | > 128 | > 128 | 128 (≈ 216 µM) | 64 (≈ 108 µM)
13 | CON=C1C2C(c3ccccc3F)NC(c3ccccc3F)C1C(c1ccccc1F)NC2c1ccccc1F (stereo not given) | 64 (≈ 117 µM) | > 128 | 4 (≈ 7.33 µM) | 32 (≈ 58.7 µM) | 64 (≈ 117 µM) | 16 (≈ 29.3 µM) | 8 (≈ 14.7 µM) | 4 (≈ 7.33 µM)
